Laboratory results taken from publication PMC9061098 (RSC Advances, 2019).
Peptide text beside a SMILES is read from it.

Tests used:
Test in all cases: MIC/MBC microdilution assay
S. aureus ATCC 25923 = type: cell-based, Staphylococcus aureus; conditions: n = 2; for Antibacterial activity, MIC: microdilution, 24 h at 37 °C, absorbance 620 nm; for Antibacterial activity, MBC: plated on MHA, overnight 37 °C
Summary of the method: (§1)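 Broth microdilution: 90 µL peptide (200, 100, 50, 25, 12.5 and 6.2 µg mL-1 as added) plus 10 µL inoculum (5 × 10^6 CFU mL-1 as added). Incubation 24 h at 37 °C; growth read as absorbance at 620 nm. For MBC, wells with no visible growth were loop-sampled, spread on MHA and incubated overnight at 37 °C. Run twice (n = 2).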

E. faecalis ATCC 29212 = type: cell-based, Enterococcus faecalis; conditions: n = 2; for Antibacterial activity, MIC: microdilution, 24 h at 37 °C, absorbance 620 nm; for Antibacterial activity, MBC: plated on MHA, overnight 37 °C
Summary of the method: as §1

E. coli ATCC 43827 = type: cell-based, Escherichia coli; conditions: n = 2; for Antibacterial activity, MIC: microdilution, 24 h at 37 °C, absorbance 620 nm; for Antibacterial activity, MBC: plated on MHA, overnight 37 °C
Summary of the method: as §1

P. aeruginosa ATCC 27853 = type: cell-based, Pseudomonas aeruginosa; conditions: n = 2; for Antibacterial activity, MIC: microdilution, 24 h at 37 °C, absorbance 620 nm; for Antibacterial activity, MBC: plated on MHA, overnight 37 °C
Summary of the method: as §1

E. coli ATCC 11775 = type: cell-based, Escherichia coli; conditions: n = 2
Summary of the method: as §1

E. coli ATCC 25922 = type: cell-based, Escherichia coli; conditions: n = 2
Summary of the method: as §1

[1] = microdilution, 24 h at 37 °C, absorbance 620 nm

SMILES | Antibacterial activity, MIC (S. aureus ATCC 25923) | Antibacterial activity, MBC (S. aureus ATCC 25923) | Antibacterial activity, MIC (E. faecalis ATCC 29212) | Antibacterial activity, MBC (E. faecalis ATCC 29212) | Antibacterial activity, MIC (E. coli ATCC 43827) | Antibacterial activity, MBC (E. coli ATCC 43827) | Antibacterial activity, MIC (P. aeruginosa ATCC 27853) | Antibacterial activity, MBC (P. aeruginosa ATCC 27853) | Antibacterial activity, MIC (E. coli ATCC 11775; [1]) | Antibacterial activity, MBC (E. coli ATCC 11775; plated on MHA, overnight 37 °C) | Antibacterial activity, MIC (E. coli ATCC 25922; [1]) | Antibacterial activity, MBC (E. coli ATCC 25922; plated on MHA, overnight 37 °C)
N=C(N)NCCC[C@H](NC(=O)[C@H](Cc1c[nH]c2ccccc12)NC(=O)[C@H](CCC(N)=O)NC(=O)[C@H](Cc1c[nH]c2ccccc12)NC(=O)[C@H](CCCNC(=N)N)NC(=O)[C@@H](N)CCCNC(=N)N)C(N)=O [LfcinB (20–25)] (H-RRWQWR-NH2) | 203 µM | > 203 µM | > 203 µM | > 203 µM | 102 µM | 203 µM | 203 µM | > 203 µM |  |  |  | 
CSCC[C@H](NC(=O)[C@H](CCCNC(=N)N)NC(=O)[C@H](Cc1c[nH]c2ccccc12)NC(=O)[C@H](CCC(N)=O)NC(=O)[C@H](Cc1c[nH]c2ccccc12)NC(=O)[C@H](CCCNC(=N)N)NC(=O)[C@@H](N)CCCNC(=N)N)C(=O)N[C@@H](CCCCN)C(=O)N[C@@H](CCCCN)C(=O)N[C@@H](CC(C)C)C(=O)NCC(N)=O [LfcinB (20–30)] (H-RRWQWRMKKLG-NH2) | 130 µM | > 130 µM | > 130 µM | > 130 µM | 65 µM | 130 µM | > 130 µM | > 130 µM |  |  |  | 
N=C(N)NCCC[C@H](NC(=O)[C@H](Cc1c[nH]c2ccccc12)NC(=O)[C@H](CCC(N)=O)NC(=O)[C@H](Cc1c[nH]c2ccccc12)NC(=O)[C@H](CCCNC(=N)N)NC(=O)[C@H](Cc1c[nH]c2ccccc12)NC(=O)[C@H](CCC(N)=O)NC(=O)[C@H](Cc1c[nH]c2ccccc12)NC(=O)[C@@H](N)CCCNC(=N)N)C(N)=O [LfcinB (21–25)Pal] (H-RWQWRWQWR-NH2) | 135 µM | > 135 µM | 67 µM | 67 µM | 17 µM | 67 µM | 67 µM | 135 µM | 17 µM | 17 µM | 17 µM | 34 µM
CSCC[C@H](NC(=O)[C@H](CCCNC(=N)N)NC(=O)[C@H](Cc1c[nH]c2ccccc12)NC(=O)[C@H](CCC(N)=O)NC(=O)[C@H](Cc1c[nH]c2ccccc12)NC(=O)[C@H](CCCNC(=N)N)NC(=O)[C@H](CCCNC(=N)N)NC(=O)[C@H](C)NC(=O)[C@H](CCCCN)NC(=O)[C@@H](N)Cc1ccccc1)C(=O)N[C@@H](CCCCN)C(=O)N[C@@H](CCCCN)C(=O)N[C@@H](CC(C)C)C(=O)NCC(=O)N[C@@H](C)C(N)=O [[Ala^19]-LfcinB (17–31)] | > 102 µM | > 102 µM | > 102 µM | > 102 µM | 102 µM | > 102 µM | 102 µM | > 102 µM |  |  |  | 
